TAAR1 antagonist = antagonists of human TAAR1. Q96RJ0. CHO RD-HGA16 TAAR1, Fluo-8 calcium fluorescence, antagonist. inhibition, % at 3 µM. 1.5% of 360,000 active;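 active = inhibition above a per-plate cutoff, the mean inhibition of test compounds on that plate plus 3 SD, cut at about 49% in these data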;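 also: 0% = DMSO plus EC80 beta-PEA response and 100% = DMSO alone without agonist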
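Test system: hTAAR1-expressing CHO RD-HGA16 cells, Gα16-coupled; Probe or stimulus: EC80 β-phenethylamine stimulus; Compound dosing: single nominal final test compound concentration of 3 µM; Timing: 140 s kinetic read after compound, 140 s after agonist; Signal: Fluo-8 calcium-sensitive fluorescence; Measure: % inhibition of agonist calcium response; Controls: DMSO and EC80 PEA controls.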
CHRM1 PAM = potentiates human M1 receptor response to acetylcholine; P11229; CHO-K1 hM1, Fluo-8 calcium fluorescence, ACh EC20; 0% = ACh EC20, 100% = maximal ACh; activation, % at 3 µM; 0.088% of 360,000 active; in the data active = activation above about 19%, passing the limit was not always enough
Target sequence (P11229 whole entry, looked up): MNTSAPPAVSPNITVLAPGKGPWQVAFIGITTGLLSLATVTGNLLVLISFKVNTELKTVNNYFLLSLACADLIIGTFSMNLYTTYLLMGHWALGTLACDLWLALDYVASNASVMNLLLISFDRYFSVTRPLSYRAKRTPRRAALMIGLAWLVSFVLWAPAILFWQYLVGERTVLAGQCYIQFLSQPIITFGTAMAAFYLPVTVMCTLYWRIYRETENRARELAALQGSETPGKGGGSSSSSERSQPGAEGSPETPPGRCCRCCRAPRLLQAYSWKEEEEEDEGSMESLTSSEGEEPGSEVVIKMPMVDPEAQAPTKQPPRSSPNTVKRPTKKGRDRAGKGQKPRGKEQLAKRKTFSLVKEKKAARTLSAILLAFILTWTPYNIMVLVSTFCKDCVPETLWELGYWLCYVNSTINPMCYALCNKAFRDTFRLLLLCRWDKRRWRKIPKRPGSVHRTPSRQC
M1 antag = antagonists of human M1 muscarinic receptor. inhibition, % at 3 µM. CHO-K1 hM1, Fluo-8 calcium fluorescence, ACh EC80 antagonist. P11229. 1.3% of 360,000 active;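 active = percent inhibition above its own plate's cutoff, namely the mean of that plate's compound wells plus 3 SD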;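 also: peak over basal fluorescence ratio during 140 s after agonist addition; 0% = ACh EC80 plus DMSO and 100% = DMSO alone without agonist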
CHRM1 agonist = activates human CHRM1 receptor | activation, % at 3 µM | CHO-K1 hM1, Fluo-8 calcium fluorescence, agonist mode; 0% DMSO, 100% acetylcholine EC100 | P11229 | 0.33% of 360,000 active;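 active = activation above the run's mean compound activation plus 3 SD, cut at about 16% in these data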;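 also: peak over basal fluorescence ratio within a 140 s kinetic read after compound addition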
TAAR1 ag = human TAAR1 agonism; activation, % at 3 µM; AID 624467; CHO RD-HGA16 TAAR1, Fluo-8 calcium fluorescence; vehicle wells 0%, saturating PEA agonist 100%; 0.99% of 360,000 active;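 active = activation above the mean activation of all test compounds in the run plus 3 SD, cut at about 38% in these data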
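Repeats: no replicates (n 1) | Material: CHO-derived RD-HGA16 cells with stable Gα16 and human TAAR1 | Technique: Kinetic Fluo-8 calcium fluorescence | Schedule: 17-24 h seeding, 75 min 37 °C dye, 30 min RT | Evaluation: % activation from peak over basal fluorescence ratio, DMSO-to-PEA scaled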
nonsel antag count = counter-screen for TAAR1 antagonists: nonselective antagonists; shares compounds with TAAR1 antagonist; counterscreen cell line, calcium fluorescence, antagonist mode; inhibition, % at 3 µM; 77% of 2,400 active; AID 651780; in the data active = inhibition above about 22%;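 also: CHO-Ga16 host cells stimulated with ATP at an EC80 level; 0% = agonist EC80 plus vehicle and 100% = vehicle without agonist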
TAAR1 ant conf = confirmation of human TAAR1 antagonists; inhibition, % at 3 µM; 40% of 2,400 active; AID 651785; TAAR1-expressing cells, fluorescence antagonist read-out; shares compounds with TAAR1 antagonist; in the data active = inhibition above about 49%;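 also: CHO-Ga16 host cells challenged with agonist PEA near its EC80; 0% = agonist at EC80 plus vehicle and 100% = vehicle with no agonist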
Ga16 nonsel ag = counter-screen for TAAR1 antagonists: nonselective Ga16 agonists; Ga16-expressing cells, calcium fluorescence, agonist counterscreen; shares compounds with TAAR1 antagonist; 18% of 2,400 active; activation, % at 3 µM; in the data active = activation above about 12%;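 also: 0% = vehicle wells and 100% = saturating stimulus response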
TAAR1 ag count = TAAR1 agonism, antagonist counter-screen | AID 651955 | shares compounds with TAAR1 antagonist | hTAAR1 cell line, fluorescence activation, agonist mode | 2% of 2,400 active | activation, % at 3 µM; in the data active = activation above about 37%;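 also: CHO cells stably expressing TAAR1 with calcium dye readout; 0% = DMSO vehicle and 100% = full agonist response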
* = called active by the depositor. Compounds with a hit are over-represented: about 3.4% of the library has one in this group of screens.

COCCNC(=O)C1CCCN(Cc2ccc(Cl)cc2)CC1 (stereo unspecified) was read as TAAR1 antagonist -9, CHRM1 PAM -2, M1 antag -1, CHRM1 agonist -6 and TAAR1 ag 1.
For c1cc(-c2cc3nc(NC4CCCCC4)ccn3n2)ccc1OCCN1CCOCC1 the results were TAAR1 antagonist 61*, CHRM1 PAM -10, M1 antag 14, CHRM1 agonist 1, TAAR1 ag 16, nonsel antag count 24*, TAAR1 ant conf 42, Ga16 nonsel ag 11 and TAAR1 ag count 18.
For CC(=O)c1ccc(N2CCN(C(=O)CCCn3c(=O)[nH]c4ccc(Br)cc4c3=O)CC2)cc1 the results were TAAR1 antagonist 67*, CHRM1 PAM 1, M1 antag -10, CHRM1 agonist -2, TAAR1 ag 8, nonsel antag count 37*, TAAR1 ant conf 54*, Ga16 nonsel ag 11 and TAAR1 ag count 6.
For O=Cc1c(-c2ccccc2)cc2oc3ccccc3cc1-2 the results were CHRM1 PAM 1, M1 antag -4 and CHRM1 agonist -1.
For CCN(CC)S(=O)(=O)c1ccc(S(=O)(=O)N(CC(=O)Nc2ccccc2)Cc2ccco2)cc1 the results were TAAR1 antagonist 62*, CHRM1 PAM -17, M1 antag 30, CHRM1 agonist -2, TAAR1 ag 17, nonsel antag count 31*, TAAR1 ant conf 53*, Ga16 nonsel ag 9 and TAAR1 ag count 9.
Screening Fc1ccccc1COc1ccc(Br)cc1CNCc1cccnc1 returned TAAR1 antagonist 32, CHRM1 PAM -3, M1 antag -7, CHRM1 agonist -9 and TAAR1 ag 7.
Screening O=C(Cn1cnc2sc(-c3ccccc3)cc2c1=O)NCc1ccccc1 returned TAAR1 antagonist -22, CHRM1 PAM 7, M1 antag -17, CHRM1 agonist -3 and TAAR1 ag 2.
`O=C(CSc1ccccn1)Nc1cccc(NC(=O)CSc2ccccn2)n1` gave TAAR1 antagonist 60*, CHRM1 PAM 3, M1 antag -17, CHRM1 agonist -5, TAAR1 ag 31, nonsel antag count 34*, TAAR1 ant conf 46, Ga16 nonsel ag 14* and TAAR1 ag count 12.
O=C(CSc1n[nH]c(-c2ccncc2)n1)NCCc1ccccc1 was read as TAAR1 antagonist -5, CHRM1 PAM 0, M1 antag -2, CHRM1 agonist -3 and TAAR1 ag 7.
For Cc1nnsc1NC(=O)OCc1ccc(C(F)(F)F)cc1 the results were TAAR1 antagonist 5, CHRM1 PAM 2, M1 antag -1, CHRM1 agonist 1 and TAAR1 ag 2.
Screening C[C@@H]1CN(C(=O)OC(C)(C)C)CCN1c1ccc(N2CCS(=O)(=O)CC2)c(C#N)c1 returned TAAR1 antagonist 16 and TAAR1 ag 12.
CCOc1ccc2oc(C(=O)N3CCCN(C)CC3)c(C)c2c1 was read as TAAR1 antagonist -11, CHRM1 PAM 8, M1 antag -8, CHRM1 agonist -7 and TAAR1 ag 5.
CCCc1nc2ccccc2n1C(CCSC)C(=O)NC(C)(C)C (stereo unspecified) was read as TAAR1 antagonist -16 and TAAR1 ag -1.
`C/C(=N\NC(=O)C1(C)CC1(Br)Br)c1cccc(NC(=O)c2ccc(C)o2)c1` (stereo unspecified) gave TAAR1 antagonist 85*, CHRM1 PAM -3, M1 antag 5, CHRM1 agonist 0, TAAR1 ag 13, nonsel antag count 26*, TAAR1 ant conf 73*, Ga16 nonsel ag 11 and TAAR1 ag count 39*.
`COc1ccc2[nH]c(=O)c(CN(Cc3nnnn3Cc3ccco3)C3CCCCC3)cc2c1` gave TAAR1 antagonist 67*, CHRM1 PAM 5, M1 antag 4, CHRM1 agonist -2, TAAR1 ag 25, nonsel antag count 28*, TAAR1 ant conf 51*, Ga16 nonsel ag 12* and TAAR1 ag count 18.
For C/C(=N\NC(=O)c1ccccc1OCCOc1ccccc1)c1ccccc1F the results were TAAR1 antagonist 60*, CHRM1 PAM -6, M1 antag 5, CHRM1 agonist 0, TAAR1 ag 1, nonsel antag count 5, TAAR1 ant conf 33, Ga16 nonsel ag 3 and TAAR1 ag count 9.
CCN1C(c2ccccc2)C(C)C(=O)C(C)C1c1ccccc1 (stereo unspecified) was read as TAAR1 antagonist 52*, CHRM1 PAM -5, M1 antag 4, CHRM1 agonist -5, TAAR1 ag 0, nonsel antag count 13, TAAR1 ant conf -6, Ga16 nonsel ag -1 and TAAR1 ag count -5.
CC(=O)Nc1cc(-c2cccc(F)c2)cn2c(-c3ccccc3)cnc12 was read as TAAR1 antagonist 61*, CHRM1 PAM -2, M1 antag 11, CHRM1 agonist -4, TAAR1 ag 11, nonsel antag count 35*, TAAR1 ant conf 43, Ga16 nonsel ag 4 and TAAR1 ag count 8.
For O=C(Nc1cccc(NC(=O)c2cncc(Br)c2)c1)c1cncc(Br)c1 the results were TAAR1 antagonist 67*, CHRM1 PAM -4, M1 antag 5, CHRM1 agonist 1, TAAR1 ag 33, nonsel antag count 29*, TAAR1 ant conf 52*, Ga16 nonsel ag 17* and TAAR1 ag count 15.
Screening COc1cccc(NC(=O)N2CCc3nc(NCc4cccc(Oc5ccccc5)c4)ncc3C2)c1 returned TAAR1 antagonist -4, CHRM1 PAM -18, M1 antag 15, CHRM1 agonist -4 and TAAR1 ag 2.
For O=C(CSc1c(Cl)cccc1Cl)N1CCC(c2nc3ccccc3s2)CC1 the results were TAAR1 antagonist 59*, CHRM1 PAM 0, M1 antag -31, CHRM1 agonist 7, TAAR1 ag 18, nonsel antag count 44*, TAAR1 ant conf 50*, Ga16 nonsel ag 12* and TAAR1 ag count 11.
O=C(NC1CCCC1)C(c1ccccc1)n1c(-c2ccc3c(c2)CCO3)nc2ccccc21 (stereo unspecified) was read as TAAR1 antagonist -6 and TAAR1 ag 1.

Screens deposited in PubChem BioAssay by The Scripps Research Institute Molecular Screening Center.
